Assays:
Rattus norvegicus [1] = assay: Concentration which increases the arterial blood pressure by 20 mmHg in the pithed rat in vivo by intravenous administration; type: functional, Artery
Rattus norvegicus [2] = species on record: Rattus norvegicus; assay: The maximal pressure response caused by the compound in pithed rat; type: functional
Canis familiaris [3] = species on record: Canis familiaris; assay: Effective Concentration compound in isolated canine femoral artery; type: functional; settings: Canis lupus familiaris
How it was run: (§1)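 Isolated canine blood vessels (saphenous vein without endothelium; femoral artery) exposed to increasing agonist concentrations; contractile responses measured.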

[4] = C20 ratio was determined in the presence or absence of 0.1 mg of prazosin for the compound which are indicative of the contribution of alpha-1 adnergic mechanisms to the pressor response; type: functional
How it was run: (§2)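 Pithed rats received test compound as cumulative iv doses, and mean arterial pressure was recorded. C20 is the iv dose (µg/kg) that raises arterial pressure by 20 mmHg (mean ± SEM, n = 5). The same cumulative doses were repeated 10 min after iv prazosin 100 µg/kg or iv yohimbine 1 mg/kg. The ratio is C20 without antagonist over C20 with antagonist.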

[5] = C20 ratio was determined in the presence or absence of 1 mg of yohimbine for the compound which are indicative of the contribution of alpha-2 adnergic mechanisms to the pressor response; type: functional; how it was run: as §2
Canis familiaris [6] = species on record: Canis familiaris; assay: Maximum contractile response expressed as percentage (mean) of the maximal contraction to KCl (100 mM) in the isolated saphenous vein
Canis familiaris [7] = species on record: Canis familiaris; assay: Effective concentration of compound in isolated canine saphenous vein; type: functional; settings: Canis lupus familiaris; how it was run: as §1
Canis familiaris [8] = species on record: Canis familiaris; assay: Maximum contractile response expressed as percentage (mean) of the maximal contraction to KCl (100 mM) in the isolated femoral artery
Canis familiaris [9] = species on record: Canis familiaris; assay: Maximum contractile response expressed as percentage (mean) of the maximal contraction to KCl (100 mM) in the isolated saphenous vein; remark: listed apart in the source
Canis familiaris [10] = species on record: Canis familiaris; assay: Maximum contractile response expressed as percentage (mean) of the maximal contraction to KCl (100 mM) in the isolated femoral artery; remark: listed apart in the source

| Compound | C20 (Rattus norvegicus [1]) [µg/kg] | Max (Rattus norvegicus [2]) [mmHg] | EC50 (Canis familiaris [3]) [nM] | Ratio [4] | Ratio [5] | Emax (Canis familiaris [6]) | EC50 (Canis familiaris [7]) [nM] | Emax (Canis familiaris [8]) | Emax (Canis familiaris [9]) | Emax (Canis familiaris [10]) |
| --- | --- | --- | --- | --- | --- | --- | --- | --- | --- | --- |
| FC(F)(F)c1ccc(Cl)c(NC2=NCCN2)c1 | 8.6 | 129 | 10900 | 16 | 1.8 | 54.4 | 2020 | 19.7 |  |  |
| Cc1ccc2c(c1)CC1(CC2)CN=CN1 (stereo unspecified) | 6.7 | 112 | > 3000 |  |  | 68.5 | 360 | 7.7 |  |  |
| Cc1ccc2c(c1)C[C@]1(CC2)CN=CN1 | 44.8 | 109 | > 3000 |  |  | 39.4 | 2800 | 8.4 |  |  |
| Cc1ccc2c(c1)C[C@@]1(CC2)CN=CN1 | 5.8 | 106 | > 3000 |  |  |  | 220 |  | 78.3 | 15.8 |

Source: ChEMBL document CHEMBL1130142, “(S)-spiro[(1,3-diazacyclopent-1-ene)-5,2'-(7'-methyl-1',2',3',4'- tetrahydronaphthalene)]: resolution, stereospecific synthesis, and preliminary pharmacological characterization as a partial alpha-adrenergic agonist” (J Med Chem, 1997)
